Where a SMILES comes first, the peptide text is derived from it. [ ]: non-standard residue; d: D form. The star is where a group is joined. Hydrocinnamoyl = O=C(CCc1ccccc1)*; Ac5c = NC1(C(=O)O)CCCC1; Deg = CCC(N)(CC)C(=O)O
What was measured:
[1] = biological target: T1, porcine erythrocyte μ-calpain (Sus scrofa, UniProt P35750); assay: Calpain inhibition assay; type: biochemical
T1 sequence (P35750 1-714): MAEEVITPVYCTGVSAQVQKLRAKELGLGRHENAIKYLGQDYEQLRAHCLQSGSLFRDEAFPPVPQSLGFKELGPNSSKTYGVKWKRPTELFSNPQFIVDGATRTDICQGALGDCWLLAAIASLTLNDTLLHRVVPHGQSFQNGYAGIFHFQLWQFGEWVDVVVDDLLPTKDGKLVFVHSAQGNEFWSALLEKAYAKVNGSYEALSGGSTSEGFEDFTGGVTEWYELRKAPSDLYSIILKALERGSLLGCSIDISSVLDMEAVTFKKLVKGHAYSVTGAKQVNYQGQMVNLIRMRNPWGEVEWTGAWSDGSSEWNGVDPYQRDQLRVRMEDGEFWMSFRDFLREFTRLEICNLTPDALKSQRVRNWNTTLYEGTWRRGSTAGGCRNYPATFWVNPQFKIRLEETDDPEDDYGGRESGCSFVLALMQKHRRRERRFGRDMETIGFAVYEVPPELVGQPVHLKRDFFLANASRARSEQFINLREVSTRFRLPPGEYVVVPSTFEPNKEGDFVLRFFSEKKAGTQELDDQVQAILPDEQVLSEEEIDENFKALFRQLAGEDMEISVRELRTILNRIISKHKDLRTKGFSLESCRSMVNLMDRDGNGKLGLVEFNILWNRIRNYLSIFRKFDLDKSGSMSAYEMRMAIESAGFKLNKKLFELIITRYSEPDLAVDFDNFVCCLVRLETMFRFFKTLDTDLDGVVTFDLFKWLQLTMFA
T1 sequence (P04574 1-266 partner): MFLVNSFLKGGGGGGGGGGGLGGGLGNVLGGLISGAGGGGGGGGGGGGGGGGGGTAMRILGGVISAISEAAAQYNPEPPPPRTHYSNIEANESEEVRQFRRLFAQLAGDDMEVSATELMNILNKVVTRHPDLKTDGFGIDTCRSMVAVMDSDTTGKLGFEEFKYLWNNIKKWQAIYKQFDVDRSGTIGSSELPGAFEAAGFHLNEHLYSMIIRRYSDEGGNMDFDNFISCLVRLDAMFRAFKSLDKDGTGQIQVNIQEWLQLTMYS

human liver cathepsin B = human liver cathepsin B (Homo sapiens, UniProt P07858); assay: Cathepsin B inhibition assay; type: biochemical
Procedure, shortened: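 Human liver cathepsin B (1 nM) in 50 mM NaOAc pH 6.0 with 1 mM EDTA and 0.5 mM DTT. Z-Arg-Arg-AMC at 50 µM or 250 µM, plus varying inhibitor concentrations in DMSO (2% total). Ki is the mean of triplicates from Dixon plots (r ≥ 0.95). Selectivity ratio is […].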

| selectivity for μ-calpain compared to cathepsin B [1] | potency for μ-calpain inhibition relative to compound 2 ([1]; 3 compared to 2) | cathepsin B inhibition relative to compound 3 (human liver cathepsin B; 2 compared to 3) [fold] | selectivity for cathepsin B compared to μ-calpain (human liver cathepsin B; as stated in abstract) [fold] | SMILES |
| --- | --- | --- | --- | --- |
| over 35 fold | over 20 fold | – | – | CCC(CC)(NC(=O)CCc1ccccc1)C(=O)N[C@H](C=O)Cc1ccccc1 [Compound 3, N-(1-Benzyl-2-oxo-ethyl)-2-ethyl-2-(3-phenyl-propionylamino)-butyramide] (Hydrocinnamoyl-[Deg]-Phe-aldehyde) |
| – | – | 3 | 3 | O=C[C@H](Cc1ccccc1)NC(=O)C1(NC(=O)CCc2ccccc2)CCCC1 [Compound 2, 1-(3-Phenyl-propionylamino)-cyclopentane carboxylic acid (1-benzyl-2-oxo-ethyl)-amide] (Hydrocinnamoyl-[Ac5c]-Phe-aldehyde) |

— PMC2575414 (Bioorganic & medicinal chemistry letters, 2008)
